Reference: ChEMBL document CHEMBL1124301, “Enantioselectivity of muscarinic antagonists. 2,2-Dicyclohexyl-5-[(dimethylamino)methyl]-1,3-oxathiolane methiodides and related 3-oxides” (J Med Chem, 1988)
Where “and” joins values, the source holds several entries; their conditions need not be identical. Identical values can stand only once.

How the values were obtained:
[1] = biological target: Muscarinic acetylcholine receptor; experiment: Antagonist activity against Muscarinic acetylcholine receptor of guinea pig heart.; assay type: functional, Cavia porcellus
[2] = biological target: Muscarinic acetylcholine receptor; experiment: Antagonist activity against Muscarinic acetylcholine receptor of guinea pig ileum; assay type: functional, tissue-based, Cavia porcellus
[3] = biological target: Muscarinic acetylcholine receptor; experiment: Antagonist activity against Muscarinic acetylcholine receptor of rat bladder; assay type: functional
Summary of the method: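 Longitudinal bladder strip (2 mm wide, urethra to apex) in PSS at 37 °C, recorded isometrically, equilibrated 30 min. Carbachol dose-response curves run at 30-min intervals, with the second taken as control. After 30 min antagonist incubation, the curve was repeated.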

[4] = biological target: Muscarinic acetylcholine receptor; experiment: Antagonist activity against Muscarinic acetylcholine receptor of guinea pig heart; assay type: functional, Cavia porcellus

Structure (SMILES) | pA2 [1] | pA2 [2] | pA2 [3] | pA2 [4]
C[N+](C)(C)C[C@@H]1CSC(C2CCCCC2)(C2CCCCC2)O1.[I-] (stereo in doubt; (-)-2) | 6.02 and 6.05 | 6.92 | 6.34 | 
C[N+](C)(C)C[C@@H]1CSC(C2CCCCC2)(C2CCCCC2)O1.[I-] (stereo in doubt; (+)-2) | 6.37 and 6.42 | 6.98 | 6.28 | 
C[N+](C)(C)C[C@@H]1C[S@@+]([O-])C(C2CCCCC2)(C2CCCCC2)O1.[I-] (stereo in doubt; (+)-4) | 5.55 and 5.4 | 5.81 | 5.51 | 
C[N+](C)(C)C[C@@H]1C[S@+]([O-])C(C2CCCCC2)(C2CCCCC2)O1.[I-] (stereo in doubt; (-)-6) | 5.61 and 5.59 | 5.92 | 5.48 | 
C[N+](C)(C)C[C@@H]1CSC(C2CCCCC2)(C2CCCCC2)O1.[I-] (racemic) | 6.38 | 6.95 | 6.26 | 6.12

Next, values leading:

pA2 [1] | pA2 [2] | pA2 [3] | pA2 [4] | Structure (SMILES)
6.27 and 6.06 | 6.4 | 5.99 |  | C[N+](C)(C)C[C@@H]1C[S@+]([O-])C(C2CCCCC2)(C2CCCCC2)O1.[I-] (racemic)
6.79 and 6.65 | 6.69 | 6.36 |  | C[N+](C)(C)C[C@@H]1C[S@@+]([O-])C(C2CCCCC2)(C2CCCCC2)O1.[I-] (stereo in doubt; (-)-4)
6.45 and 6.31 | 6.32 | 6.27 |  | C[N+](C)(C)C[C@@H]1C[S@+]([O-])C(C2CCCCC2)(C2CCCCC2)O1.[I-] (stereo in doubt; (+)-6)
6.77 and 6.63 | 6.24 | 6.03 |  | C[N+](C)(C)C[C@@H]1C[S@@+]([O-])C(C2CCCCC2)(C2CCCCC2)O1.[I-] (racemic)
